# The source made the active and inactive calls. The rule behind the calls is not given here.
# Assays:
# [1] = target: T1, Glucocorticoid receptor (Canis lupus familiaris) (UniProt A0A8C0QLS2); test: (§1) Agonist activity at dog glucocorticoid receptor in primary hepatocytes assessed as induction of tyrosine amino transferase activity measured after 20 hrs; type: cell-based
# T1 sequence (whole entry): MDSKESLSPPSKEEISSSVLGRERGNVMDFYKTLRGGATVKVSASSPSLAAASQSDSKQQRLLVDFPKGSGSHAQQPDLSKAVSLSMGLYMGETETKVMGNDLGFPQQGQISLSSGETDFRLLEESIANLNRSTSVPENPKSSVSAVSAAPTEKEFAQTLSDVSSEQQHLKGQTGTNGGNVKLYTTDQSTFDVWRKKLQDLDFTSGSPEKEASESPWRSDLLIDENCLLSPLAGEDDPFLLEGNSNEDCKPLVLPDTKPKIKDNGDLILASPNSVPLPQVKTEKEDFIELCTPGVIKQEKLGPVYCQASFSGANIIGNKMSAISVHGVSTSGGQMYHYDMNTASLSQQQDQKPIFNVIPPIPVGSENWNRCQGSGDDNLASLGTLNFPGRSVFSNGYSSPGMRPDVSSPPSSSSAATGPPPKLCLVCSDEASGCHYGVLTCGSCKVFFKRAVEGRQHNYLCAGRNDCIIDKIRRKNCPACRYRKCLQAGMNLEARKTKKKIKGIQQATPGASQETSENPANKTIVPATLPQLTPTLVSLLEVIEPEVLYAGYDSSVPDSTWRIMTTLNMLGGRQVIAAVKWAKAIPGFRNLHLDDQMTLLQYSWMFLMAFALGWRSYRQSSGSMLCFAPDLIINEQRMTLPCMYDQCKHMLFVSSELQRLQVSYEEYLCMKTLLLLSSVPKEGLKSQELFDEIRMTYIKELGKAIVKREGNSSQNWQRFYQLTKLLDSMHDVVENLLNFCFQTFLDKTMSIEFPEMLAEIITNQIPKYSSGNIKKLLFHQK
# [2] = target: T2, Glucocorticoid receptor (Canis lupus familiaris, UniProt A0A8C0QLS2); test: as §1; type: cell-based
# T2 sequence (A0A8C0QLS2 whole entry): T1 sequence (whole entry)
# [3] = system: Rattus norvegicus; test: In vivo antagonist activity at glucocorticoid receptor in Sprague-Dawley rat assessed as reduction in cortisone-induced plasma glucose levels at 7.5 mg/kg, po bid via gavage for 6 days pretreated for 12 hrs followed by cortisone 21-acetate treatment measured 24 hrs after last cortisone 21-acetate treatment; type: functional, organism-based
# Method in brief: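 Male Sprague Dawley rats (200-250 g) got vehicle daily for a 3-day baseline, then groups of eight were dosed. Test agent was suspended in DMSO:Tween 80:0.5% HPMC (10:0.1:89.9) and given by oral gavage twice daily for 6 days. Cortisone 21-acetate was given at 30 mg/kg s.c. once daily in 1% methylcellulose. Tail-vein blood was taken 24 h after the last cortisone dose (12 h after the last test dose). Glucose was read with a clinical reagent and insulin by rat ELISA.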
# [4] = target: T3, Glucocorticoid receptor (Homo sapiens, UniProt P04150); test: (§2) Antagonist activity at glucocorticoid receptor in human primary hepatocytes assessed as inhibition of dexamethasone-induced tyrosine amino transferase activity preincubated for 30 mins followed by dexamethasone addition measured after 20 hrs; type: cell-based
# T3 sequence (P04150 whole entry): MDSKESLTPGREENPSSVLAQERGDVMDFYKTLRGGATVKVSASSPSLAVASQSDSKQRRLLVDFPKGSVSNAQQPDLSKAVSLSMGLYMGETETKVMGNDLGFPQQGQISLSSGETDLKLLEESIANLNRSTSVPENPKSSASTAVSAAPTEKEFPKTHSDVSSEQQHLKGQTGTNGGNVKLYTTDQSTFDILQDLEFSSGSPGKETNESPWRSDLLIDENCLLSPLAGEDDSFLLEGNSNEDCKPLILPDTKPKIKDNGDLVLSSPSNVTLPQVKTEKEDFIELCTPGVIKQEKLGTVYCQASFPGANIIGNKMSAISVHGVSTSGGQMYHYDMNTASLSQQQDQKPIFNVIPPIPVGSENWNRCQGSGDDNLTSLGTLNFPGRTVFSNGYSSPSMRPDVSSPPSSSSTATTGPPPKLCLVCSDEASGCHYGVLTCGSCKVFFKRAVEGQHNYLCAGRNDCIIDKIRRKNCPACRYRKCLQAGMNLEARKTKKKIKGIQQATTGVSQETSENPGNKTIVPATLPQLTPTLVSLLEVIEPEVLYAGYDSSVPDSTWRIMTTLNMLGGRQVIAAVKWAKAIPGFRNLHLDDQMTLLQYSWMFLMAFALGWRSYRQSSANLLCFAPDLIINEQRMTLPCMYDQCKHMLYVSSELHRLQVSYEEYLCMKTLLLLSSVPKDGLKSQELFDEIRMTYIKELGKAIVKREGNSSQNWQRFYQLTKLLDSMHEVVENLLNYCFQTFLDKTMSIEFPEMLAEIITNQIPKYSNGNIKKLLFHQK
# [5] = target: T4, Glucocorticoid receptor (Homo sapiens) (UniProt P04150); test: as §2; type: cell-based
# T4 sequence (whole entry): T3 sequence (P04150 whole entry)
# [6] = AUC in Sprague-Dawley CD-1 rat plasma at 3 mg/kg, po administered as cassette dose via gavage measured up to 24 hrs by LC/MS analysis; type: ADME, organism-based; design: time < 24 hr, dose 3 mg/kg, route oral
# Method in brief: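 Three male Sprague Dawley CD-1 rats (220-250g) with jugular vein catheters; three test compounds plus a reference dosed together by oral gavage, 3mg/kg each, in DMSO:0.5% methylcellulose 10:90 (0.6mg/mL per compound), 5mL/kg. Plasma sampled pre-dose and at 0.25, 0.5, 1, 2, 4, 6, 8, 24 h; LC/MS.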
# [7] = target: T5, Glucocorticoid receptor (Rattus norvegicus) (UniProt P06536); test: Partial agonist activity at rat glucocorticoid receptor in primary hepatocytes assessed as induction of tyrosine amino transferase activity at 10 uM measured after 20 hrs; type: cell-based
# T5 sequence (whole entry): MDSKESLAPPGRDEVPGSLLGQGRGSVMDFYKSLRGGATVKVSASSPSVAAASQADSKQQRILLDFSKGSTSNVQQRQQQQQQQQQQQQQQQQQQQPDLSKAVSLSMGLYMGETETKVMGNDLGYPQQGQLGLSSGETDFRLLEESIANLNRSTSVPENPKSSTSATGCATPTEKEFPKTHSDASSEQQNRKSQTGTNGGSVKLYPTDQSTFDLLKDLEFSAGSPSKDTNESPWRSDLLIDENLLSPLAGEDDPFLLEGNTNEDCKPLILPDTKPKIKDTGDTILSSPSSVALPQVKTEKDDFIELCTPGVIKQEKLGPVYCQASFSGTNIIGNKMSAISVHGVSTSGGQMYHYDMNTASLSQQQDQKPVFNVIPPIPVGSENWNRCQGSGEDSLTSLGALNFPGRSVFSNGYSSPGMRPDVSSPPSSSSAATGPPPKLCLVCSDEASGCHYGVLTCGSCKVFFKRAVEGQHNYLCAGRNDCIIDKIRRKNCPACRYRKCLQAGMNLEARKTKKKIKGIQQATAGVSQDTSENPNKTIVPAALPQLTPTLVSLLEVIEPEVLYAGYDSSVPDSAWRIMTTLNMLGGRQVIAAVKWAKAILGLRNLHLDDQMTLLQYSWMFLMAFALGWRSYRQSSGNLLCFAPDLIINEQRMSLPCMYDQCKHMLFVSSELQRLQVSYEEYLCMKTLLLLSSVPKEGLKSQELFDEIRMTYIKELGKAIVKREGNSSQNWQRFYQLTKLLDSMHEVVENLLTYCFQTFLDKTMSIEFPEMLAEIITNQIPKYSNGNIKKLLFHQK
smiles,measurement,setting,value
Cn1cc(S(=O)(=O)N2CCC3=Cc4c(cnn4-c4ccc(F)cc4)C[C@]3(C(=O)c3cc(C(F)(F)F)ccn3)C2)cn1 [RELACORILANT],Emax,[1],80%
same,EC50,[2],> 10 µM
same,inhibition,[3],Active
same,Ki,[4],0.0812 µM
same,Imax,[5],100%
same,AUC at 24 h,[6],1.22 µg·h/mL
same,Activity,[7],Active

# — ChEMBL document CHEMBL4049426, “Identification of the Clinical Candidate (R)-(1-(4-Fluorophenyl)-6-((1-methyl-1H-pyrazol-4-yl)sulfonyl)-4,4a,5,6,7,8-hexahydro-1H-pyrazolo[3,4-g]isoquinolin-4a-yl)(4-(trifluoromethyl)pyridin-2-yl)methanone (CORT125134): A Selective Glucocorticoid Receptor (GR) Antagonist” (J Med Chem, 2017)
